CR mimetic SO: lowers age-related superoxide in aged yeast cells | S. cerevisiae aged cells, superoxide DHE fluorescence; stronger effect = lower value | superoxide response (% of plate mean), % at 10 µM | actives 0.18% (n = 330,000) | AID 2690;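 active = superoxide response under a set limit, about three screen SD below normal, cut at about 65% in these data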;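 note: yeast aged for seven days with compound at 30 °C before DHE staining; 100% = average MFI of all compound-treated wells on the plate with controls excluded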
Cneo AK release: Cryptococcus neoformans lysis via adenylate kinase release. lysis activity, % at 15 µM. AID 651654. C. neoformans lysis, adenylate kinase release luminescence, 4 h; normalised: neutral wells 0, clomiphene wells 100. actives 0.2% (n = 360,000);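 active = mean lysis activity across replicates of at least 80%, whatever share of replicates individually reach that level; inactive = mean lysis activity below 80%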
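Assay system: log-phase C. neoformans yeast / Quantity: yeast cell density of 5 × 10^6 cells/mL / Medium: fresh YPD growth medium / Compound: single dose / Timing: static 4 h at 37 °C with compound, 1 h detection / Measured by: adenylate kinase release luminescence / Read-out: lysis from increased AK signal / Benchmarks: Clomiphene as positive lysis control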
PglD DTNB: blocks C. jejuni PglD acetyltransferase activity; purified PglD enzyme, DTNB colorimetric CoA detection; inhibition, % at 12.5 µM; actives 0.098% (n = 360,000); AID 602405; in the data active = inhibition above about 16%, passing the limit was not always enough
Mot1-301 SUMO: blocks SUMOylation pathway, rescuing yeast Mot1-301 growth; S. cerevisiae Mot1-301 growth rescue, ATP luminescence, 38.5C; percent above DMSO median, 100 means doubled; growth rescue, % at 18.8 µM; actives 1% (n = 320,000);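 active = every valid replicate shows activation above 250% relative to neutral control wells; inactive = the rest, any valid replicate at or below 250%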;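 note: OY570 slx delta 5 strain wells were the positive control but not used for scaling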
rRNA inh HTS: inhibitors of bacterial rRNA selective over humanized ribosomes | AID 720706 | actives 1.6% (n = 350,000) | E. coli WT GFP vs humanized-ribosome RFP mutants, fluorescence, 24 h; stronger effect = lower value; DMSO median 0, no signal -100 | GFP signal change (wild-type ribosome), % (concentration not given with the values);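 active = significant combined selectivity score with lowered wild-type GFP, culture density cut under 30%, mutant RFP and density less affected; inactive = any of these conditions unmet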
* marks the source's active call; other numbers are inactive results; / = no result given; ! = not confirmed by another sample. A selection: hits, their analogues and other compounds. The true share with any hit is near 2.2%.

SMILES	CR mimetic SO	Cneo AK release	PglD DTNB	Mot1-301 SUMO	rRNA inh HTS
O=C(Nc1cccc(NC(=O)c2cccs2)c1)c1ccc(F)cc1	98	4	-1	94	-28*
CCC1=Nc2cc(C(=O)NCc3cccnc3)ccc2Sc2ccc(C)cc21	103	/	/	98	-22*
O=C1N[C@@H](Cc2ccccc2)COCc2cn(nn2)CC[C@@H]1Cc1ccc(Cl)cc1	/	/	/	/	-2
Cc1cc(C)nc(/N=C(/NC(=O)c2ccccc2)Nc2ccccc2)n1	105	-1	-2	-7	/
COc1ccc(-c2nc(CN3CCN(Cc4cccc(Cl)c4)CC3)c(C)o2)cc1	104	6	4	7	-33*
COc1ccc2nc(NNC(=O)COc3ccccc3)sc2c1	91	/	/	-1	-3
CCCCNC(=O)C1CCN(Cc2ccccn2)CC1	102	0	-4	303*	/
[N-]=[N+]=CC(=O)C(O)(c1ccccc1)C(Cl)c1ccccc1 (stereo not given)	111	-1	-4	301*	-4
O=C(C[C@@H]1C=C[C@@H](NS(=O)(=O)c2ccc(F)cc2)[C@@H](CO)O1)NC1CCCCC1	/	-9	-4	/	3
CN1C(=O)c2cc(NS(=O)(=O)c3cccc(F)c3)ccc2OC[C@H]2O[C@H](CC(=O)O)CC[C@@H]21	/	-3	3	/	2
COc1ccc(S(=O)(=O)N(C)C[C@H]2Oc3ccc(NC(=O)NC4CCCCC4)cc3C(=O)N([C@@H](C)CO)C[C@@H]2C)cc1	/	1	2	/	1
COc1ccc(CCNC(=S)N2CCN(S(=O)(=O)c3cccc(F)c3)CC2)cc1	110	2	1	351*	6
CCC(=O)N1[C@H](CO)[C@H](c2ccccc2)[C@H]1CN(CC)C(=O)c1cccc(F)c1	/	96*	24	/	0
CCOC(=O)c1c(N)sc(C(=O)Nc2ccccc2)c1C	85	/	/	-20	-25
O=C(NNS(=O)(=O)c1cccc(Cl)c1)c1cc(-c2ccc(F)cc2)nc2ccccc12	98	0	-3	-28	-19*
CN1C(=O)c2cccc3c(S(=O)(=O)N(C)C)ccc1c23	98	118*	0	-10	-6
Cc1nn(-c2ccccc2)c(Cl)c1/C=N/NC(=O)OC(C)(C)C	105	0	-1	1	-20*
CCOC(=O)C(=N/O)/C(C)=N/NC(=O)C(=O)Nc1ccc(Cl)cc1	90	2	-3	5	-20*
CCCN(C)C[C@@H]1Oc2cc(-c3cncnc3)ccc2S(=O)(=O)N([C@@H](C)CO)C[C@@H]1C	/	/	16*	/	1
O=C(NCCc1ccccc1)c1cccc([N+](=O)[O-])c1	116	1	4	514*	6
Cc1ccc(Oc2coc3cc(O)ccc3c2=O)cc1	96	-3	0	3	-24*
O=[N+]([O-])c1ccc(N2CCCCC2)nc1N1CCCCC1	90	-6	-14	20	-40*
O=C(N/N=C/c1ccccc1C(F)(F)F)c1ccc2nc[nH]c2c1	109	-3	1	-1	-25*
COc1ccc(NC(=O)N(C)C[C@@H]2OCCCC[C@@H](C)Oc3ccc(NS(=O)(=O)c4ccc(C)cc4)cc3C(=O)N([C@@H](C)CO)C[C@H]2C)cc1	/	3	-4	/	1
Cc1cc(C)cc(NC(=O)C2CCN(S(=O)(=O)c3c(C)n[nH]c3C)CC2)c1	90	-2	-5	-1	/
SMILES	CR mimetic SO	Cneo AK release	PglD DTNB	Mot1-301 SUMO	rRNA inh HTS
Cc1c(C(=O)Nc2cc(F)cc(F)c2)cnn1-c1ccccc1	93	-7	6	25	2
O=C(COc1cccc2c1CCN(Cc1ccccc1F)C2=O)N1CCOCC1	104	/	/	3	/
C[C@@H](NC(=O)C[C@H]1CC[C@H](NC(=O)c2cccnc2)[C@H](CO)O1)c1ccccc1	/	-5	4	/	-2
C[C@H](CO)N1C[C@H](C)[C@H](CN(C)C(=O)Nc2cccc3ccccc23)Oc2c(NC(=O)Nc3ccc(F)cc3)cccc2C1=O	/	-2	-1	/	-7
O=C(Nc1ccc(C(F)(F)F)cc1)N[C@@H]1CC[C@@H](CC(=O)N2CCCCC2)O[C@H]1CO	/	-4	-3	/	-2
CCOc1cccc2sc(N(CCCN(C)C)C(=O)c3ccc(S(=O)(=O)N(CC)Cc4ccccc4)cc3)nc12	92	13	4	-14	-54
O=c1cc(COc2ncnc3c(Cl)cc(Cl)cc23)nc2sccn12	99	/	/	341	12
COc1ccccc1CNC(=O)CSc1ccc(-c2cccs2)nn1	80	/	/	14	-25*
CCCCCCCCN1N=N[C@H]2[C@H]1[C@@H]1C[C@H]2N(C(=O)OC(C)(C)C)O1	112	4	3	/	-32*
Cc1ccc(S(=O)(=O)N(CC(=O)NCc2ccco2)C2CCCCC2)cc1	114	1	2	-23	-28*
O=C(Cn1nc(C(F)F)cc1C(F)F)NNC(=S)Nc1ccc(F)cc1	81	1	-3	8	/
O=C(COC(=O)CNC(=O)c1ccco1)NCCN1C(=O)CSC1=O	99	0	1	320*	/
Cc1ccc(C(C)(c2ccc(N)cc2)c2ccc(N)cc2)cc1	99	4	-5	67	-39*
C[C@@H]1CN([C@@H](C)CO)S(=O)(=O)c2ccc(C3=CCCC3)cc2O[C@H]1CN(C)Cc1ccccc1F	/	2	5	/	4
O=C(O)CC/C(=N\Nc1ccc([N+](=O)[O-])cc1)c1ccccc1	106	5	-19	367*	-28
O=C(NC1CC1)C1=C[C@@H](c2ccccc2)C[C@@H](OCCCCO)O1	98	2	4	17	1
CN(CCOc1ccccc1)CC(=O)Nc1ccc(Cl)c(S(=O)(=O)N(C)C)c1	102	/	/	7	-37*
C[C@H]1CN([C@@H](C)CO)C(=O)Cc2cc(NC(=O)Nc3ccc(C(F)(F)F)cc3)ccc2O[C@H]1CN(C)Cc1ccccc1	/	-6	-2	/	-11
CCOc1ccccc1NS(=O)(=O)c1ccc(Br)s1	94	-1	5	1	-21*
O=C(Nc1ccc2c(c1)[C@@H]1C[C@H](CC(=O)N3CCOCC3)O[C@@H](CO)[C@@H]1O2)NC1CCCC1	/	-4	-2	/	0
O=C(CSc1nnc(SCc2ccc(Cl)cc2)s1)N1CCOCC1	108	-4	-2	-13	/
C[C@H](CO)N1C[C@H](C)[C@H](CN(C)S(=O)(=O)c2ccc(F)cc2)Oc2ccc(NS(=O)(=O)c3ccc(Cl)cc3)cc2C1=O	/	102*	2	/	-2
